{"source": "ChEMBL document CHEMBL4765242", "about": "“Novel Triapine Derivative Induces Copper-Dependent Cell Death in Hematopoietic Cancers” (J Med Chem, 2019)", "key": {"MV4-11 [1]": {"tested_on": "MV4-11", "test": "Inhibition of mitochondrial ROS production in human MV4-11 cells at 50 to 500 nM pretreated with NAC followed by compound addition measured after 4 hr by MitoSox red dye based flow cytometry analysis", "format": "functional, cell-based", "settings": "dose 50-500 nM"}, "MV4-11 [2]": {"tested_on": "MV4-11", "test": "Induction of cell death in human MV4-11 cells at 50 nM measured after 48 hrs by propidium iodide staining based FACScalibur flow cytometry analysis", "format": "functional"}, "KMS-11": {"tested_on": "KMS-11", "test": "Potency index, ratio of triapine IC50 to test compound IC50 for human KMS-11 cells assessed as reduction in cell viability incubated for 48 hrs by cell-titer-Glo luminescent cell viability assay", "format": "functional", "summary_of_the_method": "(§1)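 Cells were exposed to increasing concentrations of triapine or of the test compound in parallel. Viability was read by CellTiter-Glo luminescence 48 h after treatment, relative to vehicle-treated cells. IC50 was fitted by non-linear regression to a standard sigmoidal dose-response model, and the index was taken from the two IC50s.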"}, "THP-1": {"tested_on": "THP-1", "test": "Potency index, ratio of triapine IC50 to test compound IC50 for human THP-1 cells assessed as reduction in cell viability incubated for 48 hrs by cell-titer-Glo luminescent cell viability assay", "format": "functional", "summary_of_the_method": "as §1"}}, "note": "The source made the active and inactive calls. The rule behind the calls is not given here."}
{"smiles": "COc1cc2nc(N/N=C3\\CCCc4cccnc43)sc2cc1OC", "values": [{"measurement": "Activity", "setting": "MV4-11 [1]", "result": "Active"}, {"measurement": "Activity", "setting": "MV4-11 [2]", "result": "Active"}, {"measurement": "Ratio IC50", "setting": "KMS-11", "result": 10}, {"measurement": "Ratio IC50", "setting": "THP-1", "result": 10}]}
